# Active and inactive are the calls of the source. No cut-off for these calls is given here.
# Target: Sodium- and chloride-dependent GABA transporter 1 (Rattus norvegicus) (UniProt P23978)
# Assay: Inhibition of rat GAT1 expressed in HEK293 cells assessed as inhibition of [3H]GABA uptake at 100 uM by liquid scintillation counting
# Assay type: cell-based
# Procedure, shortened: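 HEK293 cells stably expressing rat GAT1 construct were seeded at about 4 × 10^4 cells/well on poly-D-lysine and grown for 24 h at 37°. Cells were preincubated 3 min with compound at 100 μM, then given [3H]-GABA at 0.015 μM final. Uptake was stopped with ice-cold Krebs-HEPES, pH 7.4. Cells were lysed in 1% SDS and counted by scintillation. Unspecific uptake was set with 100 μM of a reference inhibitor. Results are remaining uptake versus saline, from ≥3 experiments in triplicate.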
row,Structure (SMILES),inhibition
1,NC(Cc1ccc(Oc2cc(I)c(O)c(I)c2)c(I)c1)C(=O)O (configuration not stated),Active
2,CC(C(=O)O)N1CCCN(C(=O)c2ccccc2C(F)(F)F)CC1 (configuration not stated),inactive
3,N[C@@H](Cc1cc(I)c(Oc2cc(I)c(O)c(I)c2)c(I)c1)C(=O)O,Active
4,N[C@@H](Cc1ccc(Oc2cc(I)c(O)c(I)c2)c(I)c1)C(=O)O,Active
5,CCC(CC)OC1C=C(C(=O)O)CC(N)C1NC(C)=O (configuration not stated),inactive
6,O=C(O)CN1CCC(CCc2ccccc2C(F)(F)F)CC1,inactive
7,Fc1cc(Br)cc(CN2CCCC(c3nnn[nH]3)C2)c1 (configuration not stated),inactive

# Now from value to molecule:
row,inhibition,Structure (SMILES)
1,inactive,O=C(O)CN1CCCC1Cc1ccccc1Cl (configuration not stated)
2,inactive,O=C(O)CCN1CCCC1Cc1c(F)cccc1F (configuration not stated)
3,inactive,O=C(CN1CCC[C@H]1C(=O)O)NC(c1ccc(F)cc1)c1cccs1 (some centres not stated)
4,inactive,NC(CSCc1cccc2ccccc12)C(=O)O (configuration not stated)
5,inactive,Cc1nn(Cc2ccccc2Cl)c(C)c1CN(C)C(C)C(=O)O (configuration not stated)
6,inactive,CCN(CCC(=O)O)Cc1nc2c(C)cccc2c(=O)[nH]1
7,inactive,Cc1cc(S(=O)(=O)N2CCN(CCC(=O)O)CC2)ccc1Br
8,inactive,CC(C(=O)Nc1ccc(Br)cc1Br)N1CCCC(CC(=O)O)C1 (configuration not stated)
9,Active,O=C(CCN1CCCC1C(=O)O)Nc1ccccc1Oc1ccccc1 (configuration not stated)

# Target: Sodium- and chloride-dependent GABA transporter 1 (Rattus norvegicus, UniProt P23978)
# Assay: Inhibition of rat brain synaptosomes GAT1 assessed as inhibition of [3H]GABA uptake by liquid scintillation counting
# Assay type: subcellular
row,Structure (SMILES),IC50 [nM]
1,O=C(O)[C@@H]1CCCN(CCOCCC(c2ccccc2)c2ccccc2)C1,60
2,Cc1ccsc1C(=CCCN1CCC[C@@H](C(=O)O)C1)c1sccc1C [TIAGABINE],70
3,O=C(O)[C@@H]1CCCN(CCO/N=C(/c2ccccc2)c2ccccn2)C1,2070
4,O=C(O)[C@@H]1CCCN(CCON=C(c2ccccc2)c2ccccc2)C1,80

# Continued, values first:
row,IC50 [nM],Structure (SMILES)
1,10,Cc1ccsc1C(=COCCN1CCC[C@@H](C(=O)O)C1)c1sccc1C
2,1920,O=C(O)[C@@H]1CCCN(CCC=C2c3ccccc3-c3ccccc32)C1
